In ChEMBL document CHEMBL3877280, “Discovery of novel rivastigmine-hydroxycinnamic acid hybrids as multi-targeted agents for Alzheimer's disease” (Eur J Med Chem, 2017):
The source made the active and inactive calls. No cut-off for these calls is given here.

Columns and labels:
[1] = biological target: Cholinesterase (Homo sapiens) (UniProt P06276); experiment: Inhibition of BuChE (unknown origin) at 1 uM using acetylthiocholine iodide as substrate preincubated for 60 mins followed by substrate addition measured after 5 mins by Ellman's method relative to control
Method in brief: (§1)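 Ellman method at 37 °C. BuChE stock made in 0.1% gelatin, diluted to 0.13-0.100 AU/min. Enzyme preincubated with compound for 60 min in 0.1 M phosphate pH 8.0 with 40 µM DTNB, then 20 µM acetylthiocholine iodide added. A412 rate followed for 5 min against an enzyme-free blank; triplicates; percent inhibition from rates.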

[2] = biological target: Cholinesterase (Homo sapiens) (UniProt P06276); experiment: Inhibition of BuChE (unknown origin) at 5 uM using acetylthiocholine iodide as substrate preincubated for 60 mins followed by substrate addition measured after 5 mins by Ellman's method relative to control; method in brief: as §1
[3] = Antioxidant activity assessed as DPPH radical scavenging activity at 10 uM incubated under dark condition for 60 mins by spectrophotometric method relative to control; format: functional
Method in brief: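 DPPH scavenging: compound at 10 µM final added to DPPH in ethanol (100 µM final), kept in dark at 25-26 °C for 60 min under dim light. Absorbance read at 517 nm. Capacity = (A1 − A2)/A1 × 100%, with A1 the control absorbance.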

HT-22 = experiment: Cytoprotective activity against H2O2-induced cell death in mouse HT22 cells assessed as increase in cell viability at 10 to 30 uM preincubated for 30 mins followed by H2O2 addition measured after 24 hrs by MTT assay; format: functional, cell-based
Method in brief: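 HT22 cells (DMEM/10% FBS, 10,000 cells/well) pretreated with compound for 30 min, then 500 µM H2O2 for 24 h. Viability by MTT; vehicle controls; mean ± SEM, n = 6.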

Mus musculus [4] = organism: Mus musculus; experiment: Cytotoxicity against mouse HT22 cells assessed as reduction in cell viability at 100 uM after 24 hrs by MTT assay; format: toxicity, cell-based; details: ht-22, 24 h
Method in brief: (§2)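 HT22 cells grown in DMEM + 10% FBS at 37 °C, 5% CO2, seeded at 10,000 cells/well. Exposed to compound for 24 h; vehicle-only controls. Viability by MTT, mean ± SEM, n = 6.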

Mus musculus [5] = organism: Mus musculus; experiment: Cytotoxicity against mouse HT22 cells assessed as reduction in cell viability at 10 uM after 24 hrs by MTT assay; format: toxicity, cell-based; details: ht-22, 24 h; method in brief: as §2
[6] = biological target: Amyloid-beta precursor protein (Homo sapiens) (UniProt P05067); experiment: Inhibition of HFIP-pretreated amyloid beta (1 to 42) (unknown origin) self-induced aggregation at 10 uM after 24 hrs by thioflavin-T fluorescence assay relative to control
[7] = Copper chelating activity assessed as Cu2+-compound complex formation by measuring bathochromic shift at 10 uM after 30 mins by UV-Visible spectrometric method
Method in brief: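 CuCl2 in water and compound (methanol stock diluted in PBS) brought up in absolute ethanol. Mixture stood 30 min at room temperature, then absorption spectrum recorded at room temperature.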

[8] = Cytoprotective activity against glutamate-induced cell death in mouse HT22 cells assessed as cell viability at 10 to 30 uM preincubated for 30 mins followed by H2O2 addition measured after 24 hrs by MTT assay; format: functional, HT-22
Method in brief: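 HT22 cells (DMEM/10% FBS, 10,000 cells/well) pretreated with compound for 30 min, then 2 mM glutamate for 24 h. Viability by MTT; vehicle controls; mean ± SEM, n = 6.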

Sequence of Cholinesterase (Homo sapiens) (P06276 whole entry): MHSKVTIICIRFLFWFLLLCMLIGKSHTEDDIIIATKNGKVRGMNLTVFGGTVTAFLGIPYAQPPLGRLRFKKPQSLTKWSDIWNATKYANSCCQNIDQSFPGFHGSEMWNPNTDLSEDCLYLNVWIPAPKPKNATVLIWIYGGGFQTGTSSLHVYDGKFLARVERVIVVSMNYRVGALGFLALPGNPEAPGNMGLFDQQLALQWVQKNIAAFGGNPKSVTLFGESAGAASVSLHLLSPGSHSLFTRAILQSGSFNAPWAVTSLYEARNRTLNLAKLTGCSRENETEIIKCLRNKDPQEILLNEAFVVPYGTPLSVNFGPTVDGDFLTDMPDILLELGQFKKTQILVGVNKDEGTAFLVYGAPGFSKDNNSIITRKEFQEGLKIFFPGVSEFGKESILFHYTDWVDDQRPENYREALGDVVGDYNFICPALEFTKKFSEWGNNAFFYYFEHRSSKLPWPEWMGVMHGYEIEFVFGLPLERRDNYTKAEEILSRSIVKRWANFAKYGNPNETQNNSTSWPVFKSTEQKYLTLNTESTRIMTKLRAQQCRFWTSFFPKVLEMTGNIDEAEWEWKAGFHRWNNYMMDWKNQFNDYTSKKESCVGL
Sequence of Amyloid-beta precursor protein (Homo sapiens) (P05067 whole entry): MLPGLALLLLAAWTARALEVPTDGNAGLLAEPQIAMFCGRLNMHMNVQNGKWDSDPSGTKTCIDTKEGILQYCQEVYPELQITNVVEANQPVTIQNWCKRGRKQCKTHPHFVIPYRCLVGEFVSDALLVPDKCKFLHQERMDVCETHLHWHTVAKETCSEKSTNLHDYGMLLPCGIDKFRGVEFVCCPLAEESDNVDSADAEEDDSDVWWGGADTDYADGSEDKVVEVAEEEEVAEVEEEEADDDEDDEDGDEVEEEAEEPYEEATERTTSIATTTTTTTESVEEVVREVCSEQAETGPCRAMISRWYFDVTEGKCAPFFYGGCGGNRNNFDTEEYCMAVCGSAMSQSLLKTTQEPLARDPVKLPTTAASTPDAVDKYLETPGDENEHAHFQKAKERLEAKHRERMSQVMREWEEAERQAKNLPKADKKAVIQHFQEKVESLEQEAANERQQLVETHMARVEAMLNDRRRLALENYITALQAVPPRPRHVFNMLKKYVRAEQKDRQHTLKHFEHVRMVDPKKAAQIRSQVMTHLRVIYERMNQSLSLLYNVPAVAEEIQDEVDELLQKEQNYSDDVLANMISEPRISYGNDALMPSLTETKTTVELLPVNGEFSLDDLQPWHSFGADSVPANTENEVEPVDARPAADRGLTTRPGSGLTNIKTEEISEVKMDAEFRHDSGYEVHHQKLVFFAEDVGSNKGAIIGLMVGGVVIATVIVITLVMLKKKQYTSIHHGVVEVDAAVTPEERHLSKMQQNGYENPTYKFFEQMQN

Compound	inhibition [1] [%]	inhibition [2] [%]	Activity [3] [%]	Activity (HT-22)	Activity (Mus musculus [4])	Activity (Mus musculus [5])	inhibition [6] [%]	Activity [7]	Activity [8] [%]
CCN(C)C(=O)Oc1cccc([C@H](C)N(C)C)c1	61	93							
CCN(C)C(=O)Oc1cccc(CNC(=O)/C=C/c2ccc(O)c(O)c2)c1	80.8	97	69.7	Active	Toxic	Non-Toxic	77.6		
Nc1c(/N=N/c2ccc(-c3ccc(/N=N/c4cc(S(=O)(=O)O)c5ccccc5c4N)cc3)cc2)cc(S(=O)(=O)O)c2ccccc12							86.5		
O=C(O)/C=C/c1ccc(O)c(O)c1			64.6						
CCN(C)C(=O)Oc1cccc(CCNC(=O)/C=C/c2ccc(O)c(OC)c2)c1	72.3	96.6	18.1	Active	Toxic	Non-Toxic	2.2		
CCN(C)C(=O)Oc1cccc(CCNC(=O)/C=C/c2ccc(O)c(O)c2)c1	76.3	92	51.7	Active	Toxic	Non-Toxic	85.3	Active	
CCN(C)C(=O)Oc1cccc(NC(=O)/C=C/c2ccc(O)c(OC)c2)c1	98	98.3	19.5	Active	Toxic	Non-Toxic	13.2		
COc1cc(/C=C/C(=O)O)ccc1O			19.9						
CCN(C)C(=O)Oc1cccc(NC(=O)/C=C/c2ccc(O)c(O)c2)c1	49.6	91	37	Active	Toxic	Non-Toxic	73.2		52.9
CCN(C)C(=O)Nc1cccc(NC(=O)/C=C/c2ccc(O)c(O)c2)c1	13.8	24.4	64.7	Active	Toxic	Non-Toxic	82.5		56.9
CCN(C)C(=O)Nc1cccc(NC(=O)/C=C/c2ccc(O)c(OC)c2)c1	19.4	36.6	24.1	Active	Toxic	Non-Toxic	2.2		
CCN(C)C(=O)Oc1cccc(CNC(=O)/C=C/c2ccc(O)c(OC)c2)c1	87.9	97.9	17.9		Toxic	Non-Toxic	3.2		
